# M4 ag – human M4 muscarinic receptor agonists, primary screen, CHO-K1 cells, Fluo-8 calcium fluorescence; CHO-K1 hM4/Gqi5; vehicle 0%, full acetylcholine response 100%; activation, % at 3 µM; hit rate 0.14% among 360,000;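 active means activation above the run mean over all test wells plus 3 SD, cut at about 32% in these data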;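 further: peak over basal fluorescence ratio per well then scaled between controls; 0% = DMSO wells and 100% = acetylcholine at EC100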
# M5 antag – human M5 muscarinic receptor antagonists, primary screen, CHO cells, Fluo-8 calcium fluorescence; Muscarinic acetylcholine receptor M5 (Homo sapiens), P08912; hit rate 0.59% among 360,000; CHO-hM5 cells, ACh EC80; inhibition, % at 3 µM; AID 624040, 2012;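 active means inhibition above a per-plate cutoff, the mean of that plate's test compounds plus 3 SD, cut at about 27% in these data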;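 further: 0% = acetylcholine EC80 with DMSO and 100% = DMSO without agonist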
# Target sequence (P08912 whole entry, looked up): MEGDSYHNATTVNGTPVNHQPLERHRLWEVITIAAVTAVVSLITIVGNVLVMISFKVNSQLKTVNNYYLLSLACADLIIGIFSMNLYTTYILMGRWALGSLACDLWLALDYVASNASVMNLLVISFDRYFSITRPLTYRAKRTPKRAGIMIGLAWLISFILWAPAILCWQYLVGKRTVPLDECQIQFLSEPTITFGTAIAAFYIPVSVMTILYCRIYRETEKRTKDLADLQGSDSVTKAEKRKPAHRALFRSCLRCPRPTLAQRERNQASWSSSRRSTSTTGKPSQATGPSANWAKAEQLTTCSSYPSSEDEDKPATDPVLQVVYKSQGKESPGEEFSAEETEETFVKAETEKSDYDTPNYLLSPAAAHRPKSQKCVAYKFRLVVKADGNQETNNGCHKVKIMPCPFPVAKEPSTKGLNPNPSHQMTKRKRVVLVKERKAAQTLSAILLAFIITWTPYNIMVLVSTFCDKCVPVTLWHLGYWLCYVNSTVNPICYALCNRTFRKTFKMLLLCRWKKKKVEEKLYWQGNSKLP
# CHRM5 agonist – human M5 muscarinic receptor agonists, primary screen, CHO-K1 cells, Fluo-8 calcium fluorescence; Muscarinic acetylcholine receptor M5 (Homo sapiens), P08912; activation, % at 3 µM; hit rate 0.19% among 360,000; CHO-K1 hM5 cells; 0% DMSO wells, 100% maximal acetylcholine response;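 active means activation above the run's mean over test compounds plus 3 SD, cut at about 23% in these data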;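 further: signal is peak over basal fluorescence ratio across the kinetic read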
# M5 PAM – human M5 muscarinic receptor positive allosteric modulators, primary screen, CHO-K1 cells, Fluo-8 calcium fluorescence. Muscarinic acetylcholine receptor M5 (Homo sapiens), P08912. CHO-K1 hM5, ACh EC20 PAM; 0% = ACh EC20, 100% = ACh EC100. activation, % at 3 µM. hit rate 0.3% among 360,000;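 active means activation above the run cutoff, the mean activation of all test compounds plus 3 SD, cut at about 18% in these data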
#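 Assay system: CHO-K1 hM5 cells / Incubation: Fluo-8 loading 80 min at 37 °C plus 30 min room temperature / Technique: Fluo-8 calcium dye fluorescence, kinetic read / Repeats: single replicate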
# M4 antag – human M4 muscarinic receptor antagonists, primary screen, CHO cells, Fluo-8 calcium fluorescence. Muscarinic acetylcholine receptor M4 (Homo sapiens), P08173. inhibition, % at 3 µM. hit rate 0.73% among 360,000. CHO-hM4 cells, ACh EC80;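 active means inhibition above its plate's cutoff, the mean inhibition of sample wells plus 3 SD, cut at about 27% in these data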;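 further: 0% = acetylcholine EC80 with DMSO and 100% = DMSO without agonist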
# M4 PAM – human M4 muscarinic receptor positive allosteric modulators, primary screen, CHO-K1 cells, Fluo-8 calcium fluorescence; Muscarinic acetylcholine receptor M4 (Homo sapiens), P08173; CHO-K1 hM4/Gqi5, ACh EC20; 0% = ACh EC20, 100% = maximal ACh; activation, % at 3 µM; hit rate 0.4% among 360,000;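 active means activation above its plate's cutoff, the mean activation of sample wells plus 3 SD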
# Numbers without * were called inactive. A selection: hits, their analogues and other compounds. The true share with any hit is near 1.8%.
SMILES,M4 ag,M5 antag,CHRM5 agonist,M5 PAM,M4 antag,M4 PAM
CCOc1ccccc1-n1c(N)c(C(N)=O)sc1=S,2,-10,11,22*,6,8
CC(C)CN=Cc1c(O)c([N+](=O)[O-])cc2oc3c(c12)CCCC3,-2,-1,3,4,8,17
C(#Cc1ccccc1)C[N+]1(CC#Cc2ccccc2)CCCCC1,1,43*,-11,-16,33*,-17
CCOC(=O)C1(CCc2ccccc2)CCN(C2Cc3ccccc3C2)CC1,3,41*,-10,-20,1,-13
Cc1noc(C)c1S(=O)(=O)N(C)C[C@H]1OCc2cnnn2CCCC(=O)N([C@@H](C)CO)C[C@H]1C,1,7,0,2,-6,-1
CN(C)CCCN1c2ccccc2Sc2ccc3ccccc3c21,12,55*,-12,-44,27*,-12
O=[N+]([O-])c1ccc2c(c1)Cc1cc(F)ccc1-2,1,-4,-2,0,3,4
COc1ccc(Cl)cc1S(=O)(=O)N1CCC(C(=O)NCc2ccccn2)CC1,4,0,-9,3,-8,-5
CC(C)[C@H](NS(=O)(=O)c1ccccc1F)C(=O)NC1CCCCC1,0,4,0,2,-9,14
Cc1ccc(NC(=O)CSc2nnc(COc3ccccc3F)n2N)cc1S(=O)(=O)N1CCOCC1,4,-1,0,0,-24,8
CCn1c(NCc2ccc(N(C)C)cc2)nc2ccccc21,2,-3,-7,18*,-3,8
CCCC(=O)N1CCN(c2nc3ccc(CC)cc3s2)CC1,5,-7,-1,1,0,15
CCSc1nnc(NC(=O)NC(CC)(C(F)(F)F)C(F)(F)F)s1,9,31*,3,-21,8,-9
CSCCC(NS(=O)(=O)c1ccccc1F)C(=O)Nc1cccc(C)n1 (stereo unspecified),3,-3,0,2,-11,-1
CCCNC(=O)c1cccc(COCC(F)(F)F)c1,1,-8,-4,34*,2,5
O=C(CNC(=O)COc1ccccc1)NCCN1CCOCC1,0,4,0,1,-1,1
Cc1cc(-c2nnc(SCC(=O)Nc3ccc(C)c(C)c3)n2N)n[nH]1,1,-18,-2,21*,8,1
Brc1ccccc1OCCCCn1cnc2ccccc21,14,29*,6,-23,9,-14
C=CCC1(CC=C)CCCN1C(=O)c1cc(COc2ccc(F)c(F)c2)on1,6,8,-6,-8,19,-9
CCC1CCCCN1C(=S)NC(=O)c1cccs1 (stereo unspecified),0,1,-1,6,8,-1
Cc1ccc(SCC(=O)N2CCCC2)cc1,0,-3,-7,19*,6,1
Cc1nc2ccccc2c(=O)n1NC(=O)c1cccc(Cl)c1,15,20,1,-11,28*,-11
C[C@H]1c2cccc(O)c2C(O)=C2C(=O)[C@]3(O)C(O)=C(C(N)=O)C(=O)[C@@H](N(C)C)[C@@H]3[C@@H](O)[C@@H]21,0,7,27*,-15,8,-3
COc1ccc(N=C2S/C(=C\c3ccc(OCC(=O)O)cc3)C(=O)N2CCc2c[nH]c3ccccc23)cc1,2,-6,8,-11,-8,-6
Cc1cc(C)cc(OCC(=O)Nc2ccc(-n3cnnn3)cc2)c1,1,-5,2,-6,-11,17
SMILES,M4 ag,M5 antag,CHRM5 agonist,M5 PAM,M4 antag,M4 PAM
O=C(CN1C(=O)c2ccccc2C1=O)Nc1cccc(S(=O)(=O)Nc2ccccc2Cl)c1,4,-2,2,2,-2,25*
C(=C\c1ccccc1)/CN1CCN(C(c2nnnn2C2CCCCC2)C2CC2)CC1 (stereo unspecified),1,5,-7,-14,-5,-4
CC(C)N(C(=O)CSc1nc2c([nH]1)c(=O)n(C)c(=O)n2C)c1ccccc1,1,-1,1,1,-16,17*
CC(Oc1ccc(Cl)cc1)C(=O)Nc1cccc(S(=O)(=O)N2CCCC2)c1 (stereo unspecified),1,-2,0,-2,-17,3
O=C(NCC(=O)N1CCN(Cc2c(F)cccc2Cl)CC1)c1cccc(Cl)c1,2,3,0,1,-6,1
CC(C)N1C(=O)C(=O)N(CC(=O)N2c3ccccc3CC2C)C1=O (stereo unspecified),1,-3,-1,2,-3,1
CN(C)S(=O)(=O)c1ccc(C(=O)OCC(=O)Nc2cccnc2Cl)cc1,3,13,5,2,-9,6
Nc1ccc2cc3[nH]c4cc(N)ccc4c3nc2c1,21,68*,101*,-27,32*,-4
O=C(CSc1nc(-c2ccccc2)cc(=O)[nH]1)N1CCOCC1,1,40*,-4,1,-6,7
O=C(CCCc1ccccc1)c1ccc2c(c1)OCCO2,-2,-4,-3,0,-1,31*
CCOC(=O)C1=C(COC(=O)CNS(=O)(=O)c2c(F)cc(F)cc2Br)NC(=O)NC1C (stereo unspecified),2,5,0,-1,-5,6
Cc1ccc(S(=O)(=O)Nc2cccc3ncccc23)cc1,4,-1,-1,-2,-5,12
O=C(COC(=O)/C=C/c1ccc(Br)o1)NCCCN1CCCC1=O,1,0,2,4,-2,-2
N#Cc1ccc(NC(=O)Nc2cccc(C#N)c2)cc1,26,32*,12,-17,8,-12
C=C(C)CSc1nnc(-c2ccc(OC)c(OC)c2)n1N,1,5,3,10,-5,30*
NS(=O)(=O)c1ccc(CCNC(=O)CCCCCn2c(=S)[nH]c3ccc(Br)cc3c2=O)cc1,17,27*,2,-25,21,-14
COc1ccc(CNC(=O)CN(C2CCCCC2)S(C)(=O)=O)cc1,2,-3,-3,7,-5,26*

# Screens (PubChem)
